Source: ChEMBL document CHEMBL3769383, “Cefsulodin Inspired Potent and Selective Inhibitors of mPTPB, a Virulent Phosphatase from Mycobacterium tuberculosis” (ACS Med Chem Lett, 2015)
pKi: −log10 of the molar value. Active and inactive are the calls of the source. The rule behind the calls is not given here.

What was measured:
[1] = molecular target: Tyrosine-protein phosphatase non-receptor type 2 (Homo sapiens) (UniProt P17706); assay: Inhibition of TC-PTP (unknown origin) using pNPP as substrate at 200 uM after 5 mins by spectrophotometry
Procedure, shortened: (§1)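 Single-point screen: the test compound is present at 200 μM in the assay (a compound concentration, not a substrate level). The read-out is phosphatase-catalysed hydrolysis of para-nitrophenyl phosphate.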

[2] = molecular target: Tyrosine-protein phosphatase non-receptor type 22 (Homo sapiens) (UniProt Q9Y2R2); assay: Inhibition of LYP (unknown origin) expressed in Escherichia coli using pNPP as substrate at 200 uM after 5 mins by spectrophotometry; procedure, shortened: as §1
[3] = molecular target: Tyrosine-protein phosphatase non-receptor type 7 (Homo sapiens) (UniProt P35236); assay: Inhibition of HePTP (unknown origin) expressed in Escherichia coli using pNPP as substrate at 200 uM after 5 mins by spectrophotometry; procedure, shortened: as §1
[4] = molecular target: Tyrosine-protein phosphatase non-receptor type 6 (Homo sapiens) (UniProt P29350); assay: Inhibition of SHP1 (unknown origin) expressed in Escherichia coli using pNPP as substrate at 200 uM after 5 mins by spectrophotometry; procedure, shortened: as §1
[5] = molecular target: Tyrosine-protein phosphatase non-receptor type 11 (Homo sapiens) (UniProt Q06124); assay: Inhibition of SHP2 (unknown origin) expressed in Escherichia coli using pNPP as substrate at 200 uM after 5 mins by spectrophotometry; procedure, shortened: as §1
[6] = molecular target: Tyrosine-protein phosphatase non-receptor type 3 (Homo sapiens) (UniProt P26045); assay: Inhibition of PTPH1 (unknown origin) using pNPP as substrate at 200 uM after 5 mins by spectrophotometry; procedure, shortened: as §1
[7] = molecular target: Tyrosine-protein phosphatase non-receptor type 9 (Homo sapiens) (UniProt P43378); assay: Inhibition of Meg2 (unknown origin) using pNPP as substrate at 200 uM after 5 mins by spectrophotometry; procedure, shortened: as §1
[8] = molecular target: Receptor-type tyrosine-protein phosphatase F (Homo sapiens) (UniProt P10586); assay: Inhibition of LAR (unknown origin) using pNPP as substrate at 200 uM after 5 mins by spectrophotometry; procedure, shortened: as §1
[9] = molecular target: Receptor-type tyrosine-protein phosphatase alpha (Homo sapiens) (UniProt P18433); assay: Inhibition of PTPalpha (unknown origin) using pNPP as substrate at 200 uM after 5 mins by spectrophotometry; procedure, shortened: as §1
[10] = molecular target: Receptor-type tyrosine-protein phosphatase gamma (Homo sapiens) (UniProt P23470); assay: Inhibition of PTPgamma (unknown origin) using pNPP as substrate at 200 uM after 5 mins by spectrophotometry; procedure, shortened: as §1
[11] = molecular target: Receptor-type tyrosine-protein phosphatase epsilon (Homo sapiens) (UniProt P23469); assay: Inhibition of PTPepsilon (unknown origin) using pNPP as substrate at 200 uM after 5 mins by spectrophotometry; procedure, shortened: as §1
[12] = molecular target: Dual specificity protein phosphatase 10 (Homo sapiens) (UniProt Q9Y6W6); assay: Inhibition of MKP5 (unknown origin) using pNPP as substrate at 200 uM after 5 mins by spectrophotometry; procedure, shortened: as §1
[13] = molecular target: Dual specificity protein phosphatase 3 (Homo sapiens) (UniProt P51452); assay: Inhibition of VHR (unknown origin) using pNPP as substrate at 200 uM after 5 mins by spectrophotometry; procedure, shortened: as §1
[14] = molecular target: Dual specificity protein phosphatase CDC14A (Homo sapiens) (UniProt Q9UNH5); assay: Inhibition of CDC14A (unknown origin) using pNPP as substrate at 200 uM after 5 mins by spectrophotometry; procedure, shortened: as §1
[15] = molecular target: Low molecular weight phosphotyrosine protein phosphatase (Homo sapiens) (UniProt P24666); assay: Inhibition of LMWPTP (unknown origin) using pNPP as substrate at 200 uM after 5 mins by spectrophotometry; procedure, shortened: as §1
[16] = molecular target: Serine/threonine-protein phosphatase 5 (Homo sapiens) (UniProt P53041); assay: Inhibition of PP5 (unknown origin) using pNPP as substrate at 200 uM after 5 mins by spectrophotometry; procedure, shortened: as §1
RAW264.7 = assay: Inhibition of Mycobacterium tuberculosis PTPB transfected in mouse RAW264.7 cells assessed as increase in p38 phosphorylation pre-treated for 1 hrs followed by stimulation with IFNgamma for 1 hr by Western blotting method; format: cell-based
[17] = molecular target: Mitogen-activated protein kinase 1 and 3 (ERK2 and ERK1) (Mus musculus) (UniProt P63085+Q63844); assay: Effect on ERK1/2 phosphorylation in mouse RAW264.7 cells transfected with empty vector at 10 to 40 nM pre-treated for 1 hrs followed by stimulation with IFNgamma for 1 hr by Western blotting method; format: cell-based
[18] = molecular target: RAC-alpha serine/threonine-protein kinase (Mus musculus) (UniProt P31750); assay: Effect on Akt phosphorylation in mouse RAW264.7 cells transfected with empty vector at 10 to 40 nM pre-treated for 1 hrs followed by stimulation with IFNgamma for 1 hr by Western blotting method; format: cell-based
[19] = Reversible competitive inhibition of Mycobacterium tuberculosis PTPB expressed in Escherichia coli BL21/DE3 cells using pNPP as substrate after 5 mins by Lineweaver-Burk plot analysis
[20] = Selectivity ratio of IC50 for PTP1B (unknown origin) to IC50 for Mycobacterium tuberculosis PTPB
[21] = Selectivity ratio of IC50 for TC-PTP (unknown origin) to IC50 for Mycobacterium tuberculosis PTPB
Procedure, shortened: (§2)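 Each phosphatase in the 25-enzyme panel was tested for inhibition at 200 μM compound. The mPTPB IC50 was determined against mPTPB-catalysed hydrolysis of para-nitrophenyl phosphate. The ratio is the panel-enzyme IC50 divided by the mPTPB IC50.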

[22] = Selectivity ratio of IC50 for SHP2 (unknown origin) to IC50 for Mycobacterium tuberculosis PTPB; procedure, shortened: as §2
[23] = Selectivity ratio of IC50 for Meg2 (unknown origin) to IC50 for Mycobacterium tuberculosis PTPB
[24] = Selectivity ratio of IC50 for CD45 (unknown origin) to IC50 for Mycobacterium tuberculosis PTPB
[25] = Selectivity ratio of IC50 for LAR (unknown origin) to IC50 for Mycobacterium tuberculosis PTPB
[26] = Selectivity ratio of IC50 for PTPalpha (unknown origin) to IC50 for Mycobacterium tuberculosis PTPB; procedure, shortened: as §2
[27] = Selectivity ratio of IC50 for PTPmu (unknown origin) to IC50 for Mycobacterium tuberculosis PTPB; procedure, shortened: as §2
[28] = Selectivity ratio of IC50 for PTPsigma (unknown origin) to IC50 for Mycobacterium tuberculosis PTPB; procedure, shortened: as §2
[29] = Selectivity ratio of IC50 for MKP5 (unknown origin) to IC50 for Mycobacterium tuberculosis PTPB
[30] = Selectivity ratio of IC50 for VHR (unknown origin) to IC50 for Mycobacterium tuberculosis PTPB; procedure, shortened: as §2
[31] = Selectivity ratio of IC50 for CDC14A (unknown origin) to IC50 for Mycobacterium tuberculosis PTPB
[32] = Selectivity ratio of IC50 for Laforin (unknown origin) to IC50 for Mycobacterium tuberculosis PTPB
[33] = Selectivity ratio of IC50 for LMWPTP (unknown origin) to IC50 for Mycobacterium tuberculosis PTPB
[34] = Selectivity ratio of IC50 for PP5 (unknown origin) to IC50 for Mycobacterium tuberculosis PTPB

Tyrosine-protein phosphatase non-receptor type 2 (Homo sapiens), sequence (P17706 whole entry): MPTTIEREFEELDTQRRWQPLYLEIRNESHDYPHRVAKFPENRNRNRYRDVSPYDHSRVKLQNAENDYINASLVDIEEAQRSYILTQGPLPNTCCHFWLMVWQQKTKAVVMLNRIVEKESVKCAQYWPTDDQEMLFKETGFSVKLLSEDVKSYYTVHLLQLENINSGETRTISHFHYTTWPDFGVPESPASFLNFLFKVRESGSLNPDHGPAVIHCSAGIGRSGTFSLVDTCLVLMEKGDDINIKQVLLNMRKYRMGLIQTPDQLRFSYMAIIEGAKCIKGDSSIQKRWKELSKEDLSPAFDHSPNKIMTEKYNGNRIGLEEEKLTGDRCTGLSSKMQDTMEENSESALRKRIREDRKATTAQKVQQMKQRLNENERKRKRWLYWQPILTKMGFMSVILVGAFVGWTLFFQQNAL
RAC-alpha serine/threonine-protein kinase (Mus musculus), sequence (P31750 whole entry): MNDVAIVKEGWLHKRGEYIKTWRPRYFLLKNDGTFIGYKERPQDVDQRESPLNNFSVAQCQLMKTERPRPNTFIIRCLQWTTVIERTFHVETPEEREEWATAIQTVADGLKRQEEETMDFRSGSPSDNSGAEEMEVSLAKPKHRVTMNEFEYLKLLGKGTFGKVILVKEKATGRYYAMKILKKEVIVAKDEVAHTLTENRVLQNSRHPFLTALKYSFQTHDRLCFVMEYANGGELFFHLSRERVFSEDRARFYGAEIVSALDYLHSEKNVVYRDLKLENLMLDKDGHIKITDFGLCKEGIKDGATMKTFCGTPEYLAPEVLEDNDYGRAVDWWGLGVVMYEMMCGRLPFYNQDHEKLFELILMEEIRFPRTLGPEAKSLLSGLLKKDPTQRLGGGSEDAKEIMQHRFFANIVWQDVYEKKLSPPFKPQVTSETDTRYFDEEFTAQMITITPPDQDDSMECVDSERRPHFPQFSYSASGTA
Tyrosine-protein phosphatase non-receptor type 7 (Homo sapiens), sequence (P35236 whole entry): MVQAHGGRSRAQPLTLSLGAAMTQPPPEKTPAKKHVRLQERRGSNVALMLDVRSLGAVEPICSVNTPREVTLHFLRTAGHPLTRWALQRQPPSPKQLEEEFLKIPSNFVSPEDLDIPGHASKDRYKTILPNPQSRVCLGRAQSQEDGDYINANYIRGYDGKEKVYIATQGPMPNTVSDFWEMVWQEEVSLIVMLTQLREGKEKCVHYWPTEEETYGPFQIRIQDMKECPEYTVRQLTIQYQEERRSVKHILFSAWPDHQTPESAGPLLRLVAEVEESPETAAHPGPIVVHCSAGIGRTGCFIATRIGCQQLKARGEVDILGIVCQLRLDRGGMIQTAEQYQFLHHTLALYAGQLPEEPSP
Receptor-type tyrosine-protein phosphatase epsilon (Homo sapiens), sequence (P23469 whole entry): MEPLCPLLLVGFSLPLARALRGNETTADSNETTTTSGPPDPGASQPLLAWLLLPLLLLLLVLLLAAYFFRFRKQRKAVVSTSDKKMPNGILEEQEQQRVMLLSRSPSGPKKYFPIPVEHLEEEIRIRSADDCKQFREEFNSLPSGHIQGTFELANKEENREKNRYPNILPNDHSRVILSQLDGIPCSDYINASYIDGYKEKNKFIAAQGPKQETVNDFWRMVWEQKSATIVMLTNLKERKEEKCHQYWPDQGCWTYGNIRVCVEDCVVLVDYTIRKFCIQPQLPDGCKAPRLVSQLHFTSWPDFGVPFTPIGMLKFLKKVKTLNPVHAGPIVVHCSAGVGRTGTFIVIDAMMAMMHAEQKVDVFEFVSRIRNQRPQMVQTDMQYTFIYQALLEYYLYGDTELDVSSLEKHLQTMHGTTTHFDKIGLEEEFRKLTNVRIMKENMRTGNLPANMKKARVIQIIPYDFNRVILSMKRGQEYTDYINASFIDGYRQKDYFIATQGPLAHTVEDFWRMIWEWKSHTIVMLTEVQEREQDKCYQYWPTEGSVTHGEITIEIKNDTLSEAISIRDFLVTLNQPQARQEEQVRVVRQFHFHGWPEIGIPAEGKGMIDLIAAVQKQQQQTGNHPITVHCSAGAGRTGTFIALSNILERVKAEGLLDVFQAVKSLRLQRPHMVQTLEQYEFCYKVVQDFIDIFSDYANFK
Serine/threonine-protein phosphatase 5 (Homo sapiens), sequence (P53041 whole entry): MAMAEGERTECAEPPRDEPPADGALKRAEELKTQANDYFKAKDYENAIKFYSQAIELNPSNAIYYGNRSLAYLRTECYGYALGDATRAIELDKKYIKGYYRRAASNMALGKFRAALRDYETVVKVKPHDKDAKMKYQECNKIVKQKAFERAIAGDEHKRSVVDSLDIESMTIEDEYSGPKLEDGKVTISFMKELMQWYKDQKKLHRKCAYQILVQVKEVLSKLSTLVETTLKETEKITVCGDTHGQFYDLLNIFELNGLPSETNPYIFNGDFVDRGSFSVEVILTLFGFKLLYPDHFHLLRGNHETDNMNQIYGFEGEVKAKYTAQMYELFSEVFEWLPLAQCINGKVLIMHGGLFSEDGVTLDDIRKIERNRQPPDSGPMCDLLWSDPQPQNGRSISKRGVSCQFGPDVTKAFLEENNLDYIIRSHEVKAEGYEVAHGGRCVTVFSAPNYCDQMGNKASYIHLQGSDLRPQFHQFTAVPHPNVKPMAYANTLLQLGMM
Mitogen-activated protein kinase 1 and 3 (ERK2 and ERK1) (Mus musculus), sequence (P63085 whole entry, looked up): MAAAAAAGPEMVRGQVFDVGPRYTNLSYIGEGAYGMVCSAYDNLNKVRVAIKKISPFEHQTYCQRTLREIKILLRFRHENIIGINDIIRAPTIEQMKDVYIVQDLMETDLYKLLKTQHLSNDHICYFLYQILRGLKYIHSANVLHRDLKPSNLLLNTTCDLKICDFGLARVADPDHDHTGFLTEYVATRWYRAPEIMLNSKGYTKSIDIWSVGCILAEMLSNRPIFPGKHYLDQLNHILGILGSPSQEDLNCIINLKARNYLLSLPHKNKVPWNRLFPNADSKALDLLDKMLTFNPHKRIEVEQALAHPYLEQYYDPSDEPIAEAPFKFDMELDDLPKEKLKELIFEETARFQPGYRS
Mitogen-activated protein kinase 1 and 3 (ERK2 and ERK1) (Mus musculus), sequence (Q63844 whole entry, looked up): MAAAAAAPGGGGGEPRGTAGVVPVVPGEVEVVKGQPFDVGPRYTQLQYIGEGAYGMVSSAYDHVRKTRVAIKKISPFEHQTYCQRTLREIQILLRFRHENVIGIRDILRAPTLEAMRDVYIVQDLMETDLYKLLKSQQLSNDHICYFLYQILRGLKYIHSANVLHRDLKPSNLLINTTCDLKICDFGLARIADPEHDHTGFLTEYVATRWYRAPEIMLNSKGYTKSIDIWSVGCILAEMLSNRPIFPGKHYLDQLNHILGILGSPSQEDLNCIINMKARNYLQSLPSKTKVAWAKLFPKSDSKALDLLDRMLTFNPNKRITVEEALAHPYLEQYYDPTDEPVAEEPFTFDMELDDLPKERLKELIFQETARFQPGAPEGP
Receptor-type tyrosine-protein phosphatase alpha (Homo sapiens), sequence (P18433 20-802 limits assumed): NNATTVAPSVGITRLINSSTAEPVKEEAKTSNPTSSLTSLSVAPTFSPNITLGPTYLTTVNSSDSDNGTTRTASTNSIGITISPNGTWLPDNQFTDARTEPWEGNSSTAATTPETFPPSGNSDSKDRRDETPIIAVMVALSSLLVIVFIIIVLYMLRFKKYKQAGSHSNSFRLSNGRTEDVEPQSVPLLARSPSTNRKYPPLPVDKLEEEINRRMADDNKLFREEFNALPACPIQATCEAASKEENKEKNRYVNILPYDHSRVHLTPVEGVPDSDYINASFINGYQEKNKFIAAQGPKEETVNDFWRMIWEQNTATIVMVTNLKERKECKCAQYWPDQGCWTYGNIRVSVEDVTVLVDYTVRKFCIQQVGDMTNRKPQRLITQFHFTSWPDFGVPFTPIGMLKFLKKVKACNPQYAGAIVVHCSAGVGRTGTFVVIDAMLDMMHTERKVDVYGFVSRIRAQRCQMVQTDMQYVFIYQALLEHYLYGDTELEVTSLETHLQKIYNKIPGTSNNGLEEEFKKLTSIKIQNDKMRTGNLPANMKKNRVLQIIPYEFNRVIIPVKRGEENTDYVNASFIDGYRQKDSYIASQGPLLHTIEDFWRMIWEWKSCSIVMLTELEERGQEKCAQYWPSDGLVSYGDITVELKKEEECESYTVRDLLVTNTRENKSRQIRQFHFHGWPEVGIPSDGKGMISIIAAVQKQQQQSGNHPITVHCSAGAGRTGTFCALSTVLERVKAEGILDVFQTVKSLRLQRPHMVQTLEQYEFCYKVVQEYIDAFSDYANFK
Dual specificity protein phosphatase CDC14A (Homo sapiens), sequence (Q9UNH5 whole entry): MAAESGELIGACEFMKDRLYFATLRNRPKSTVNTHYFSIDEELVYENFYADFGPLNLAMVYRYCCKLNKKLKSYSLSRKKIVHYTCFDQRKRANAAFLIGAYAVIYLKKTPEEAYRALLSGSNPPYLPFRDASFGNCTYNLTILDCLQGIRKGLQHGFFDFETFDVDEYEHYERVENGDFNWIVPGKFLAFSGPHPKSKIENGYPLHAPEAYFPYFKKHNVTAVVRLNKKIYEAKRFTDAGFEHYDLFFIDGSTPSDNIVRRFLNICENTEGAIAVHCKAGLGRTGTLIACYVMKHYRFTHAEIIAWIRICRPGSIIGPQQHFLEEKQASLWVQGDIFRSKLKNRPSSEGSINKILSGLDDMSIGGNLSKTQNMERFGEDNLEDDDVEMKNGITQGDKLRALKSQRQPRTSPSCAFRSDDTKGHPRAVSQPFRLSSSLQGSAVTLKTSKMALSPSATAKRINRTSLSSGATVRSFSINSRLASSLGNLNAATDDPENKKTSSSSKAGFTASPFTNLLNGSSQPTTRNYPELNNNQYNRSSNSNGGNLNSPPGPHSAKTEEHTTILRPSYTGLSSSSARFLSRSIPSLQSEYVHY
Low molecular weight phosphotyrosine protein phosphatase (Homo sapiens), sequence (P24666 whole entry): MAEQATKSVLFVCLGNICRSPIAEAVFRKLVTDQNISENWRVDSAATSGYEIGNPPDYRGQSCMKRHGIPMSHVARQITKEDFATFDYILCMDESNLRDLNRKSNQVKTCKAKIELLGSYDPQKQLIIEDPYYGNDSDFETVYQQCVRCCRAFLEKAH
Dual specificity protein phosphatase 3 (Homo sapiens), sequence (P51452 whole entry, looked up): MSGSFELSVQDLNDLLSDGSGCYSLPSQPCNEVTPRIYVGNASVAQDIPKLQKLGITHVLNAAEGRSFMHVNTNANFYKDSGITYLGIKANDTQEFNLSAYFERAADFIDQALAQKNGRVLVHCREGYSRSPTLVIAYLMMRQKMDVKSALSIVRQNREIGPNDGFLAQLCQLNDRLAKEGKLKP

## O=C(C(c1ccccc1)S(=O)(=O)O)N1CCCC2CCCCC21 (racemic)
[1]
  inhibition: inactive
[2]
  inhibition: inactive
[3]
  inhibition: inactive
[4]
  inhibition: inactive
[5]
  inhibition: inactive
[6]
  inhibition: inactive
[7]
  inhibition: inactive
[8]
  inhibition: inactive
[9]
  inhibition: inactive
[10]
  inhibition: inactive
[11]
  inhibition: inactive
[12]
  inhibition: inactive
[13]
  inhibition: inactive
[14]
  inhibition: inactive
[15]
  inhibition: inactive
[16]
  inhibition: inactive
RAW264.7
  inhibition: Dose-dependent effect
[17]
  Activity: inactive
[18]
  Activity: inactive
[19]
  pKi: 8.10
[20]
  Ratio IC50: > 10000
[21]
  Ratio IC50: > 10000
[22]
  Ratio IC50: > 10000
[23]
  Ratio IC50: > 10000
[24]
  Ratio IC50: > 10000
[25]
  Ratio IC50: > 10000
[26]
  Ratio IC50: > 10000
[27]
  Ratio IC50: > 10000
[28]
  Ratio IC50: > 10000
[29]
  Ratio IC50: > 10000
[30]
  Ratio IC50: > 10000
[31]
  Ratio IC50: > 10000
[32]
  Ratio IC50: > 10000
[33]
  Ratio IC50: > 10000
[34]
  Ratio IC50: > 10000
